# An excerpt weighted towards active compounds, which were near 2% of everything screened.
# TNF necrop inh: TNF-alpha cell death inhibition in Jurkat FADD-/- cells; Jurkat FADD-/- TNF necroptosis rescue, ATP luminescence, 24 h; 0 = TNF only, 100 = no-TNF cells; activation (protection from cell death), % at 10 µM; actives 0.068% (n = 220,000);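 active means activation, meaning protection from cell death, of at least 50% relative to plate controls; inactive means activation below 50%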;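 further: necroptosis triggered by 40 ng/mL TNF-alpha added together with compound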
# Lipid droplet: hepatic lipid droplet formation modulation; inhibition, % at 6.5 µM; AML12 mouse hepatocytes, oleate lipid droplets, BODIPY imaging; actives 0.4% (n = 240,000);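 active means lipid droplet intensity inhibited by at least 50%, with more than 500 cells counted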
#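 Material – AML12 mouse liver cells · Also added – oleate loading, 100 µM · Compound dosing – 6.5 µM single-point dosing · Times – overnight treatment with compound plus oleate · Measured by – fluorescence imaging, 20x objective, two fields per well · Read-out – percent inhibition of filter-corrected integrated lipid droplet intensity per well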
# PfM18AAP inh: blocks P. falciparum M18 aspartyl aminopeptidase; AID 1822; recombinant PfM18AAP, H-Glu-NHMec fluorogenic cleavage; actives 1.2% (n = 290,000); inhibition, % at 7.35 µM;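 active means inhibition above the campaign mean inhibition over all tested compounds plus 3 SD, cut at about 28% in these data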;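 further: 0% = plate median of test compound wells and 100% = 2 mM ZnCl2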
# zVAD death inh: L929 zVAD cell death inhibition; viability rescue, % at 10 µM; actives 0.38% (n = 220,000); L929 zVAD necroptosis rescue, ATP luminescence, 24 h; with zVAD 60 µM;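 active means activation, scaled between plate controls, above about 75%, limit read from the data; inactive means activation under that limit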;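 further: 0% = zVAD with DMSO and 100% = DMSO alone without zVAD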
# RBBP9 inhibitor: human RBBP9 hydrolase inhibition. O75884. recombinant RBBP9, FP-Rh probe fluorescence polarization. inhibition, % at 7.94 µM. actives 0.2% (n = 220,000);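 active means inhibition above the campaign mean of all tested compounds plus 3 SD, cut at about 14% in these data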;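 further: plate controls were DMSO wells with RBBP9 for no effect and wells lacking RBBP9 protein for full effect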
# Target sequence (O75884 whole entry, looked up): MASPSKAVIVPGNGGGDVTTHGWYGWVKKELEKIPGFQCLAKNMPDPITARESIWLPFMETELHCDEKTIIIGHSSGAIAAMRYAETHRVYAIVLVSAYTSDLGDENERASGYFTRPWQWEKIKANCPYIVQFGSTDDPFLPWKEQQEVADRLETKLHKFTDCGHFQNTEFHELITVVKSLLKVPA
#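 Controls: DMSO-treated enzyme wells and wells lacking RBBP9 | Material: RBBP9 protein | Technique: Fluorescence polarization | Replication: Single well per compound, no replicates | Buffer or medium: Tris-NaCl-Pluronic buffer, pH 8.0 | Timing: 30 min compound preincubation, 45 min probe labeling, 25 °C | Read-out basis: Percent inhibition from mP, scaled between DMSO and no-protein wells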
# Tb hexokinase: blocks Trypanosoma brucei hexokinase 1 activity | inhibition, % at 10 µM | recombinant TbHK1, G6PDH-coupled NADH A340 | AID 1430 | actives 0.11% (n = 220,000);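 active means inhibition of 50% or more in the single-dose primary screen; inactive means inhibition below 50%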
# Starred values were filed as active, the others as inactive; · = not tested or not shown.
SMILES,TNF necrop inh,Lipid droplet,PfM18AAP inh,zVAD death inh,RBBP9 inhibitor,Tb hexokinase
CC1(CCc2ccccc2)NC(=O)N(CC(=O)Nc2ccc3c(c2)OCCO3)C1=O (stereo unspecified),-1.9,-0.7,8.8,-0.4,-2.7,6.3
Cc1cc2nc(-c3ccc(SCC(=O)Nc4ccc(S(=O)(=O)NC5CC5)cc4)nc3)[nH]c2cc1C,5.6,27.0,-0.3,3.3,-47.5,-23.6
CCOC(=O)C1C(c2ccc(O)c(O)c2)NC(=S)NC1(O)C(F)(F)F (stereo unspecified),0.3,7.7,64.8*,1.4,-8.6,41.1
Cc1[nH]nc(Nc2ccc(O)cc2)c1[N+](=O)[O-],0.2,5.2,30.9*,2.4,0.0,-13.2
O=C(Nc1nc(-c2ccc(Cl)cc2Cl)cs1)c1ccc(OCC2CCCO2)cc1 (stereo unspecified),-2.3,77.4*,0.7,0.4,-8.5,-4.9
O=C(Nc1nccs1)c1ccc(N2C(=O)C3CCCCC3C2=O)cc1 (stereo unspecified),2.6,0.9,5.4,1.0,-3.2,-4.7
NNC(=O)c1nn(-c2ccccc2)cc1O,-0.5,2.3,28.3*,1.4,-6.9,-10.1
Clc1ccc(CNc2ccc(CNc3ncn[nH]3)cc2)cc1,2.2,16.0,36.5*,0.7,-2.8,-1.4
COc1cccc(CN(c2ccc3c(c2)CCC3)S(=O)(=O)c2ccc(-n3cnnn3)c(OC)c2)c1,4.7,-8.1,-2.1,1.2,-4.0,8.3
COC(=O)c1c(C(=O)OC)c(-c2ccc(Br)cc2)n2c1CS(=O)C2 (stereo unspecified),·,4.7,8.8,·,·,·
c1cnc(N2CC[N+]3(CCCC3)CC2)nc1,-2.4,·,5.1,1.5,-6.2,4.9
COc1cc(C(=O)NCc2nnc(SCC(=O)Nc3nc4ccccc4s3)o2)cc(OC)c1OC,0.9,3.1,31.3*,-0.2,-7.3,34.3
C=C1c2ccccc2NC(=S)N1Cc1ccc2c(c1)OCO2,0.8,-1.0,31.6*,-1.2,-6.3,6.5
S=C(Nc1ccc(N2CCOCC2)cc1)Nc1ccc2nc(-c3ccco3)c(-c3ccco3)nc2c1,-3.4,18.3,44.5*,1.3,12.3,-42.8
CC(=O)NNC(=S)NC(=O)c1ccccc1,-0.8,-4.8,48.5*,-0.7,-1.6,8.9
COCCNC(=O)c1cc(S(=O)(=O)N2CCOCC2)ccc1SCc1cccc(OC)c1OC,2.7,-1.2,17.3,1.3,3.6,-7.0
COCCN1CCN(C(=O)c2cc(COc3ccc(F)c(F)c3)on2)CC1,·,0.8,9.3,·,·,·
O=C(Nc1cnccn1)Nc1cccc(Cl)c1Cl,0.3,-0.5,-6.5,14.7,-4.3,-1.5
COc1cccc2cc(C(=O)c3ccc([N+](=O)[O-])cc3)oc12,3.9,-22.7,-12.7,67.8,-1.5,-9.0
N/C(Cn1cncn1)=N\OC(=O)c1ccc(Cl)cc1,1.0,15.1,5.0,8.6,2.2,3.1
Cc1c(NC(=O)OCCNC(=O)COc2c(Cl)cccc2Cl)sc(=S)n1C,-3.0,·,3.2,-0.3,-0.2,-10.2
Cc1ccc(-c2c(NCCc3ccccc3)c(=O)c2=O)cc1,·,-17.1,2.6,·,·,·
COc1ccc(C2c3sc(=O)[nH]c3SCC2C(N)=O)cc1 (stereo unspecified),0.5,44.7,-46.0,0.8,-8.6,-8.2
O=C(Cn1cnc2ccccc21)N/N=C/C(Br)=C/c1ccccc1,0.8,2.4,6.9,-0.3,-6.0,-5.5
COc1ccc(-n2nnnc2S(=O)(=O)CC(=O)N2CCCCC2)cc1,-15.6,·,-26.4,79.3*,5.5,7.5
SMILES,TNF necrop inh,Lipid droplet,PfM18AAP inh,zVAD death inh,RBBP9 inhibitor,Tb hexokinase
Cc1sc(/N=C/c2ccccc2O)c(C#N)c1C,-0.1,-17.2,36.5*,1.0,8.3,3.8
CCSc1nc(=S)cc(C)[nH]1,-3.1,12.7,28.1*,0.2,3.9,-3.7
Cc1ccccc1/C=N/Nc1nc2ccccc2c(=O)n1O,1.9,·,30.8*,0.4,-9.1,-25.5
CCN=C1SC(C(=O)Nc2ccc(OC)cc2)CC(=O)N1CC (stereo unspecified),0.2,-2.1,-1.7,-0.6,-3.4,-2.2
COc1ccccc1OCC(=O)Nc1oc(-c2ccccc2)c(-c2ccccc2)c1C#N,-1.5,-20.6,8.2,-0.1,-9.7,-7.5
O=C(CNC(=O)c1ccco1)NCC(=O)OCc1ccc(Cl)cc1Cl,·,-10.2,6.0,·,·,·
COc1ccc(N=C2C(=Nc3ccc(OC)cc3)N(c3ccccc3)C(=S)N2C(=O)c2ccc(Cl)cc2)cc1,-5.6,47.9,4.0,0.6,-4.3,-33.2
CC(=O)NC1=C(N(C)C2CCS(=O)(=O)C2)C(=O)c2ccccc2C1=O (stereo unspecified),-6.9,-11.0,8.6,7.1,-0.4,-10.2
COC(=O)c1sc(S(=O)(=O)N2CCN(CCO)CC2)c(C(=O)OC)c1C,-0.2,0.7,-2.5,0.9,7.1,2.5
O=C(O)c1ccccc1NS(=O)(=O)c1ccc(NNC(=S)Nc2ccc(OC(F)F)cc2)c([N+](=O)[O-])c1,-4.8,-2.2,43.8*,43.8,-1.4,0.2
Cn1c(=O)[nH]c(=O)c2c1nc(Br)n2CCCc1ccccc1,-1.2,-1.7,2.4,-0.4,-0.6,-4.4
O=C1CSC(=S)N1c1cccc(Br)c1,·,·,29.8*,·,·,·
COc1ccc(C(=O)NCc2nnc(SCC(=O)Nc3cc(C)on3)o2)cc1OC,-0.8,25.6,30.4*,0.7,-3.0,-3.6
COc1ccc(-n2nnnc2S(=O)(=O)Cc2ccc(C(=O)O)cc2)cc1,-12.0,-5.4,-97.8,0.1,2.4,3.6
O=S(=O)(Nc1ncn[nH]1)c1ccc(Cl)cc1,1.8,2.9,58.7*,0.8,-4.5,3.4
CCNC(=S)NNC(=O)c1csc(C)c1,0.3,-4.0,28.2*,0.1,-4.7,2.0
O=C(NCCN1CCOCC1)NC1(C(F)(F)F)Oc2ccccc2O1,-8.1,·,72.0*,19.5,10.4,2.2
O=C(Nc1ccc(Cl)cc1)c1ccc(OCC2CCCO2)cc1 (stereo unspecified),-0.8,3.9,-10.4,22.9,6.2,-0.8
COc1ccc(-c2nc3c(-c4ccccc4)cnn3cc2C)cc1F,51.1*,15.6,5.9,1.1,-7.0,-8.1
O=C(Cc1cccs1)NNC(=S)NC(=O)c1ccc(F)c(F)c1,-1.5,-1.0,44.1*,0.5,-6.0,-0.1
O=C(Nc1ccc(F)cc1)Nc1ccc([N+](=O)[O-])cn1,0.9,10.8,-8.6,6.8,-5.2,2.8
CCOC(=O)c1sc(=S)n(-c2ccc(C)cc2)c1N,0.2,10.8,29.4*,1.4,-2.4,-13.0
COC(=O)c1sc(S(=O)(=O)N2CCC(C(=O)O)CC2)c(C(=O)OC)c1C,0.0,-1.1,-3.7,83.3*,6.4,-0.8
CCN(CC)c1ccc(NS(=O)(=O)c2ccc3c(c2)oc(=O)n3C)c(C)c1,-3.5,·,29.3*,-0.3,-3.8,2.2
Clc1ccc(-c2csc(N3CCSCC3)n2)cc1,0.9,-3.5,-1.5,-0.2,-12.6,11.8
COc1ccc(C2C(C(C)=O)=C(O)C(=O)N2c2ccc(Br)cn2)cc1 (stereo unspecified),-2.5,·,7.7,0.3,0.8,-25.8
BrC(/C=N/Nc1nc(N2CCOCC2)nc(N2CCOCC2)n1)=C/c1ccccc1,-5.1,·,20.5,1.2,8.5,-43.3

# Screening results from PubChem BioAssay.
